ChEMBL document CHEMBL3259728, “Design, synthesis and biological evaluation of some novel substituted quinazolines as antitumor agents” (2014)

How the values were obtained:
Format in all cases: functional
[1] = Growth inhibition of human UACC257 cells assessed as cell growth at 10^-7 M after 48 hrs by SRB assay; settings: UACC-257, 48 h, read-out: Activity
KM12 = experiment: Growth inhibition of human KM12 cells assessed as cell growth at 10^-7 M after 48 hrs by SRB assay; settings: KM12, 48 h, read-out: Activity
786-0 = experiment: Growth inhibition of human 786-0 cells assessed as cell growth at 10^-4 M after 48 hrs by SRB assay; settings: 786-0, 48 h, read-out: Activity
How it was run: (§1)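 Five-dose NCI panel protocol. Each dose (10^-4 to 10^-8 M, 10-fold steps) was given as 48 h continuous exposure, and protein was measured by SRB staining. Percentage growth at each level is [(Ti−Tz)/(C−Tz)]×100, where Tz is time-zero absorbance and C is untreated control.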

[2] = Cytotoxicity against human OVCAR8 cells after 48 hrs by SRB assay; settings: OVCAR-8, 48 h
How it was run: (§2)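 NCI 60-cell-line panel of human tumour lines from nine cancer types. Continuous 48 h exposure at five 10-fold dilutions from 10^-4 to 10^-8 M, with 5-FU as positive control. SRB protein stain read spectrophotometrically at time zero, untreated control and each concentration. GI50, TGI and LC50 were derived from the [(Ti−Tz)/(C−Tz)]×100 growth relations, and out-of-range values are given as > or < the tested limits.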

HCT-116 [3] = experiment: Growth inhibition of human HCT116 cells assessed as cell growth at 10^-5 M after 48 hrs by SRB assay; settings: HCT-116, 48 h, read-out: Activity
SF-268 [4] = experiment: Growth inhibition of human SF268 cells assessed as cell growth at 10^-8 M after 48 hrs by SRB assay; settings: SF-268, 48 h, read-out: Activity
T47D = experiment: Growth inhibition of human T47D cells assessed as cell growth at 10^-7 M after 48 hrs by SRB assay; settings: read-out: Activity
M14 [5] = experiment: Growth inhibition of human M14 cells assessed as cell growth at 10^-5 M after 48 hrs by SRB assay; settings: M14, 48 h, read-out: Activity
HCT-116 [6] = experiment: Growth inhibition of human HCT116 cells assessed as cell growth at 10^-4 M after 48 hrs by SRB assay; settings: HCT-116, 48 h, read-out: Activity
[7] = Growth inhibition of human SF295 cells assessed as cell growth at 10^-5 M after 48 hrs by SRB assay; settings: SF-295, 48 h, read-out: Activity
CAKI-1 = experiment: Growth inhibition of human CAKI-1 cells assessed as cell growth at 10^-5 M after 48 hrs by SRB assay; settings: CAKI-1, 48 h, read-out: Activity; how it was run: as §1
SF-539 = experiment: Cytotoxicity against human SF539 cells after 48 hrs by SRB assay; settings: SF-539, 48 h; how it was run: as §2
[8] = Growth inhibition of human NCI-ADR-RES cells assessed as cell growth at 10^-6 M after 48 hrs by SRB assay; settings: read-out: Activity
[9] = Growth inhibition of human OVCAR4 cells assessed as cell growth at 10^-5 M after 48 hrs by SRB assay; settings: OVCAR-4, 48 h, read-out: Activity
SR = experiment: Growth inhibition of human SR cells assessed as cell growth at 10^-6 M after 48 hrs by SRB assay; settings: read-out: Activity
SF-268 [10] = experiment: Growth inhibition of human SF268 cells assessed as cell growth at 10^-7 M after 48 hrs by SRB assay; settings: SF-268, 48 h, read-out: Activity
SK-OV-3 [11] = experiment: Growth inhibition of human SKOV3 cells assessed as cell growth at 10^-7 M after 48 hrs by SRB assay; settings: SK-OV-3, 48 h, read-out: Activity
COLO 205 = experiment: Growth inhibition of human COLO205 cells assessed as cell growth at 10^-6 M after 48 hrs by SRB assay; settings: COLO 205, 48 h, read-out: Activity; how it was run: as §1
MDA-MB-468 = experiment: Growth inhibition of human MDA-MB-468 cells assessed as cell growth at 10^-4 M after 48 hrs by SRB assay; settings: MDA-MB-468, 48 h, read-out: Activity
M14 [12] = experiment: Growth inhibition of human M14 cells assessed as cell growth at 10^-4 M after 48 hrs by SRB assay; settings: M14, 48 h, read-out: Activity
[13] = Growth inhibition of human Hs578T cells assessed as cell growth at 10^-4 M after 48 hrs by SRB assay; settings: Hs-578T, read-out: Activity
[14] = Growth inhibition of human SF295 cells assessed as cell growth at 10^-8 M after 48 hrs by SRB assay; settings: SF-295, 48 h, read-out: Activity
[15] = Growth inhibition of human OVCAR3 cells assessed as cell growth at 10^-6 M after 48 hrs by SRB assay; settings: OVCAR-3, 48 h, read-out: Activity
SK-OV-3 [16] = experiment: Growth inhibition of human SKOV3 cells assessed as cell growth at 10^-8 M after 48 hrs by SRB assay; settings: SK-OV-3, 48 h, read-out: Activity
[17] = read-out: LC50 (the source's name)
[18] = read-out: pLC50 (the source's name) (converted)

Question: Which growth at 0.1 µM [1] does the source give for `Cc1ccc(-c2nc3ccc(Cl)cc3c(=O)n2/N=C/c2ccccc2)cc1` here?
Answer: 99%

Question: And the growth at 0.1 µM (KM12)?
Answer: 97%

Question: And the growth at 100 µM (786-0)?
Answer: 17%

Question: And the GI50 ([2]; read-out: GI50)?
Answer: 4.58 µM

Question: What about the CC50 [2, 17] of the same compound?
Answer: > 100 µM

Question: What about the TGI ([2]; read-out: TGI) of the same compound?
Answer: > 100 µM

Question: What about the GI50 ([2]; read-out: pGI50 (converted)) of the same compound?
Answer: 4.57 µM

Question: And the CC50 [2, 18]?
Answer: > 100 µM

Question: What about the TGI ([2]; read-out: pTGI) of the same compound?
Answer: > 100 µM

Question: What about the growth at 10 µM (HCT-116 [3]) of the same compound?
Answer: 37%

Question: What about the growth at 0.01 µM (SF-268 [4]) of the same compound?
Answer: 91%

Question: And the growth at 0.1 µM (T47D)?
Answer: 88%

Question: What about the growth at 10 µM (M14 [5]) of the same compound?
Answer: 60%

Question: And the growth at 100 µM (HCT-116 [6])?
Answer: 21%

Question: What about the growth at 10 µM [7] of the same compound?
Answer: 36%

Question: What about the growth at 10 µM (CAKI-1) of the same compound?
Answer: 38%

Question: And the GI50 (SF-539; read-out: GI50)?
Answer: > 100 µM

Question: What about the CC50 (SF-539; [17]) of the same compound?
Answer: > 100 µM

Question: And the TGI (SF-539; read-out: TGI)?
Answer: > 100 µM

Question: What about the GI50 (SF-539; read-out: pGI50 (converted)) of the same compound?
Answer: > 100 µM

Question: And the CC50 (SF-539; [18])?
Answer: > 100 µM

Question: What about the TGI (SF-539; read-out: pTGI) of the same compound?
Answer: > 100 µM

Question: What about the growth at 1 µM [8] of the same compound?
Answer: 89%

Question: What about the growth at 10 µM [9] of the same compound?
Answer: 23%

Question: And the growth at 1 µM (SR)?
Answer: 52%

Question: And the growth at 0.1 µM (SF-268 [10])?
Answer: 88%

Question: And the growth at 0.1 µM (SK-OV-3 [11])?
Answer: 97%

Question: And the growth at 1 µM (COLO 205)?
Answer: 119%

Question: And the growth at 100 µM (MDA-MB-468)?
Answer: 45%

Question: What about the growth at 100 µM (M14 [12]) of the same compound?
Answer: 47%

Question: What about the growth at 100 µM [13] of the same compound?
Answer: -9%

Question: What about the growth at 0.01 µM [14] of the same compound?
Answer: 91%

Question: And the growth at 1 µM [15]?
Answer: 94%

Question: What about the growth at 0.01 µM (SK-OV-3 [16]) of the same compound?
Answer: 98%
